The source of these data is publication PMC7498667 (Neoplasia (New York, N.Y.), 2020).

Data set [1] deals with AR+/ER−/PR− breast cancer. The following applies: cited from earlier work.
Data set [2] can be described thus: Animal weight and signs of toxicity in efficacy experiment. Format: in vivo. The note with it: entire efficacy experiment, MDA-MB-453 xenograft mice. The essentials:
(§1)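 Male CB.17 SCID mice were implanted s.c. with 5 × 10^6 MDA-MB-453 cells in 5 mg/ml Matrigel. At a mean tumour volume of 100 mm3, mice were randomised by tumour size. Test compound or vehicle (20% PEG400 + 6% Cremophor EL + 74% PBS) was given i.p. daily. Tumours and body weights were measured twice weekly, with volume = length × width²/2. Data are mean ± SEM, n=8.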

The test system of data set [3] is MDA-MB-453 xenograft tumor. In words: Antitumor efficacy in MDA-MB-453 xenograft tumor model. Format: in vivo, mice. The note with it: enzalutamide 50 mg/kg IP dose. The essentials: as §1
For data set [4], the system named is 5 AR+ breast cancer cell lines. In words: Cell growth inhibition, WST-8 assay, statements for the whole panel. Format: cell-based, human. The note with it: concentrations up to 10 µM, 5 AR+ cell lines.
In another data set the test system is metastatic AR+, TNBCs. The note with it: phase 2, metastatic AR+ TNBC; cited from earlier work.
The test system of data set [5] is MDA-MB-453, HCC1428 and MCF-7 cells. The data set can be described thus: Apoptosis analysis by flow cytometry. Format: cell-based, human. The note with it: 10 µM, 3-day treatment. The gist of the method:
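MDA-MB-453, HCC1428 and MCF-7 cells were treated for 72 h with a concentration range of test compound, with AR antagonist comparators at 10 µM. For the time course, MDA-MB-453 and HCC1428 cells received 1 µM. Cells were washed in cold PBS, stained with an apoptosis detection kit and analysed by flow cytometry for percent live and apoptotic cells. Data are mean ± SEM, n=3.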
Background: A flow cytometer gives signals particle by particle.

The subject of data set [6] is caspase-8, −9, −3, and −7 and PARP. The data set can be described thus: Cleavage of caspases and PARP, Western blot. The following applies: 1 or 10 µM, MDA-MB-453 and HCC1428, 48 h. Format: cell-based, human. The essentials:
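MDA-MB-453 and HCC1428 cells were exposed to a concentration range of test compound for 48 h. Cells were lysed in RIPA with protease and phosphatase inhibitors for 30 min on ice. Lysates were run on SDS-PAGE and transferred to PVDF. Membranes were blocked in 5% milk in TBST, probed with primary antibodies for cleaved caspases and PARP overnight at 4 °C and with HRP secondary, then developed by ECL.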
(In general: Immunoblotting shows a protein as a band on a membrane.)

Data set [7] concerns MDA-MB-453, HCC1428 and MCF-7 cells. The data set can be described thus: Cell cycle analysis by flow cytometry. The following applies: 10 µM, 72 h. Format: cell-based, human. The gist of the method:
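MDA-MB-453, HCC1428 and MCF-7 cells were treated for 72 h with a concentration range of test compound (AR antagonist comparators at 10 µM), or with 1 µM over a time course. Cells were fixed in 70% ethanol overnight at 4 °C, stained with propidium iodide plus 0.2 mg/ml RNase A for 30 min at room temperature, and cell-cycle distribution was measured by flow cytometry. Data are mean ± SEM.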

The next data set concerns AR protein. Format: cell-based, human. The note with it: MDA-MB-453 cells, combination with ARD-61 for 24 h.

In the case of `CC(O)(CS(=O)(=O)c1ccc(F)cc1)C(=O)Nc1ccc(C#N)c(C(F)(F)F)c1` (stereo not shown) [Bicalutamide], in data set [1], the “Clinical benefit ratio (CBR)” value is listed as 19% and the Toxicity entry is given as “minimal toxicity”.
For the molecule `CNC(=O)c1ccc(N2C(=S)N(c3ccc(C#N)c(C(F)(F)F)c3)C(=O)C2(C)C)cc1F` [Enzalutamide], the “Animal weight loss or other signs of toxicity” value in [2] was “No animal weight loss or other signs of toxicity”. Further, the Antitumor activity entry in data set [3] is recorded as “very similar with that of ARD-61 at 25 mg/kg”. Further, in data set [4], the “Inhibition of cell growth” value is “minimal activity”. Further, the Progression-free survival result with metastatic AR+, TNBCs was “significant improvement”. The Apoptosis induction entry in data set [5] is reported as “minimal apoptosis”. In data set [6], the “Effect on cleavage of caspase-8, −9, −3, −7 and PARP” value was “minimal effect”. Moreover, the “Effect on cell cycle (G2/M arrest)” value in [7] is recorded as “minimal effect”.
Regarding `C[C@]1(O)CC[C@H]2[C@@H]3CCC4=CC(=O)CCC4=C3C=C[C@@]21C` [R1881, metribolone], the “Effect on AR depletion induced by ARD-61” value in the data set with AR protein is given as “effectively block”.
